Assay results published in ChEMBL document CHEMBL1155278, “3,4-Diaryl-isoxazoles and -imidazoles as potent dual inhibitors of p38alpha mitogen activated protein kinase and casein kinase 1delta” (J Med Chem, 2009).

Columns and labels:
[1] = biological target: Mitogen-activated protein kinase 14 (Homo sapiens, UniProt Q16539); experiment: Inhibition of p38alpha by Cherenkov counting
[2] = biological target: Casein kinase I isoform epsilon (Homo sapiens, UniProt P49674); experiment: Inhibition of recombinant CK1epsilon by Cherenkov counting in presence of 20 uM ATP
[3] = biological target: Mitogen-activated protein kinase 15 (Homo sapiens) (UniProt Q8TD08); experiment: Inhibition of ERK8 assessed as residual activity at 0.1 uM by Cherenkov counting relative to control in presence of 5 uM ATP
Summary of the method: (§1)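 Single-concentration screen at 0.1 µM across a panel of 76 protein kinases. Each kinase was run at an ATP concentration approximating its ATP Km. Results are % mean residual activity versus control assays without compound (n = 3 ± SD).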

[4] = Inhibition of PKA assessed as residual activity at 0.1 uM by Cherenkov counting relative to control in presence of 20 uM ATP
Summary of the method: (§2)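 Single-concentration selectivity screen at 0.1 μM against a panel of 76 protein kinases. Each kinase was run at an ATP level approximating its Km for ATP. Output is mean residual activity as % of the control assay without compound, n = 3 ± SD.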

[5] = biological target: Serine/threonine-protein kinase N2 (Homo sapiens) (UniProt Q16513); experiment: Inhibition of PRK2 assessed as residual activity at 0.1 uM by Cherenkov counting relative to control in presence of 5 uM ATP
Summary of the method: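 Single-concentration screen at 0.1 μM in a 76-kinase panel. ATP for each kinase was set near its Km for ATP. Residual activity is given as a percentage of control assays without compound, mean of n = 3 ± SD.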

[6] = biological target: Calcium/calmodulin-dependent protein kinase kinase 2 (Homo sapiens) (UniProt Q96RR4); experiment: Inhibition of CAMKKbeta assessed as residual activity at 0.1 uM by Cherenkov counting relative to control; summary of the method: as §1
[7] = biological target: Cyclin-dependent kinase 2/cyclin A (Homo sapiens) (UniProt P24941+P20248+P78396); experiment: Inhibition of CDK2/cyclin A assessed as residual activity at 0.1 uM by Cherenkov counting relative to control in presence of 20 uM ATP; type: protein-complex assay; summary of the method: as §1
[8] = Inhibition of AMPK assessed as residual activity at 0.1 uM by Cherenkov counting relative to control in presence of 50 uM ATP; summary of the method: as §1
[9] = biological target: Casein kinase I isoform delta (Homo sapiens, UniProt P48730); experiment: Inhibition of CK1delta assessed as residual activity at 0.1 uM by Cherenkov counting relative to control in presence of 20 uM ATP
Summary of the method: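 CK1δ tested within a 76-protein-kinase panel with compound at 0.1 µM. ATP for each kinase was set near its Km for ATP. Read-out was residual activity as % of control assays without compound, given as mean ± SD, n = 3.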

[10] = biological target: Serine/threonine-protein kinase PAK 5 (Homo sapiens) (UniProt Q9P286); experiment: Inhibition of PAK5 assessed as residual activity at 0.1 uM by Cherenkov counting relative to control in presence of 20 uM ATP; summary of the method: as §2
[11] = biological target: Serine/threonine-protein kinase PAK 6 (Homo sapiens) (UniProt Q9NQU5); experiment: Inhibition of PAK6 assessed as residual activity at 0.1 uM by Cherenkov counting relative to control in presence of 20 uM ATP; summary of the method: as §2
[12] = biological target: Tyrosine-protein kinase CSK (Homo sapiens) (UniProt P41240); experiment: Inhibition of CSK assessed as residual activity at 0.1 uM by Cherenkov counting relative to control in presence of 20 uM ATP; summary of the method: as §1
[13] = biological target: Insulin receptor-related protein (Homo sapiens) (UniProt P14616); experiment: Inhibition of IRR assessed as residual activity at 0.1 uM by Cherenkov counting relative to control in presence of 5 uM ATP; summary of the method: as §2
[14] = Inhibition of PKA assessed as residual activity at 10 uM by Cherenkov counting relative to control in presence of 20 uM ATP
Summary of the method: (§3)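 Single-concentration profiling at 10 μM in a 78-kinase panel. Kinase activity is expressed as a percentage of control assays run without compound.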

[15] = biological target: MAP kinase-activated protein kinase 2 (Homo sapiens) (UniProt P49137); experiment: Inhibition of MAPKAPK2 assessed as residual activity at 10 uM by Cherenkov counting relative to control in presence of 20 uM ATP
[16] = biological target: Calcium/calmodulin-dependent protein kinase kinase 2 (Homo sapiens) (UniProt Q96RR4); experiment: Inhibition of CAMKKbeta assessed as residual activity at 10 uM by Cherenkov counting relative to control
Summary of the method: (§4)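 Single-point profiling at 10 µM in a panel of 78 protein kinases. Kinase activity is expressed as a percentage relative to control assays without compound.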

[17] = Inhibition of PHK assessed as residual activity at 10 uM by Cherenkov counting relative to control
[18] = biological target: Serine/threonine-protein kinase PLK1 (Homo sapiens) (UniProt P53350); experiment: Inhibition of PLK1 assessed as residual activity at 10 uM by Cherenkov counting relative to control in presence of 5 uM ATP; summary of the method: as §3
[19] = Inhibition of AMPK assessed as residual activity at 10 uM by Cherenkov counting relative to control in presence of 50 uM ATP; summary of the method: as §4
[20] = biological target: Serine/threonine-protein kinase 26 (Homo sapiens) (UniProt Q9P289); experiment: Inhibition of MST4 assessed as residual activity at 10 uM by Cherenkov counting relative to control in presence of 20 uM ATP
[21] = biological target: T1, Serine/threonine-protein kinase TBK1 (Homo sapiens) (UniProt Q9UHD2); experiment: Inhibition of TBK1 assessed as residual activity at 10 uM by Cherenkov counting relative to control in presence of 50 uM ATP; summary of the method: as §3
T1 sequence (whole entry): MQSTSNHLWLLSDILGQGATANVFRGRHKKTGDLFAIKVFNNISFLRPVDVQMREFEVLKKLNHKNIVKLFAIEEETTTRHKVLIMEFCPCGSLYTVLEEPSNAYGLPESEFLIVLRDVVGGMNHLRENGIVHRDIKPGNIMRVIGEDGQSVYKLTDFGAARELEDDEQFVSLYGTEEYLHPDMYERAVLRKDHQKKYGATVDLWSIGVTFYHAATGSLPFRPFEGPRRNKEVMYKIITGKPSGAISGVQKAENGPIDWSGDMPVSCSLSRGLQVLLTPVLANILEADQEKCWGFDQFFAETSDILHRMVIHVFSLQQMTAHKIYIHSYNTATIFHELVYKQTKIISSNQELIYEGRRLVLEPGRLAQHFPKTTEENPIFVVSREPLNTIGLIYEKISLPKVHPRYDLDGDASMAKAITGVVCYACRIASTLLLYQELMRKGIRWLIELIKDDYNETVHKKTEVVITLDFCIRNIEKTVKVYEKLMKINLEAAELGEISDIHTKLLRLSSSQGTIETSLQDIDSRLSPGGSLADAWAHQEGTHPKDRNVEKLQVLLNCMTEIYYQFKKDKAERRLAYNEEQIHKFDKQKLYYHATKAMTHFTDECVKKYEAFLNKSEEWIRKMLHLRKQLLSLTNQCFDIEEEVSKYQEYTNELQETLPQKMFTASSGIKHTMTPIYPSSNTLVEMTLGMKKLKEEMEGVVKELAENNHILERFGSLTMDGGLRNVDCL

Calcium/calmodulin-dependent protein kinase kinase 2 (Homo sapiens), sequence (Q96RR4 2-588 limits assumed): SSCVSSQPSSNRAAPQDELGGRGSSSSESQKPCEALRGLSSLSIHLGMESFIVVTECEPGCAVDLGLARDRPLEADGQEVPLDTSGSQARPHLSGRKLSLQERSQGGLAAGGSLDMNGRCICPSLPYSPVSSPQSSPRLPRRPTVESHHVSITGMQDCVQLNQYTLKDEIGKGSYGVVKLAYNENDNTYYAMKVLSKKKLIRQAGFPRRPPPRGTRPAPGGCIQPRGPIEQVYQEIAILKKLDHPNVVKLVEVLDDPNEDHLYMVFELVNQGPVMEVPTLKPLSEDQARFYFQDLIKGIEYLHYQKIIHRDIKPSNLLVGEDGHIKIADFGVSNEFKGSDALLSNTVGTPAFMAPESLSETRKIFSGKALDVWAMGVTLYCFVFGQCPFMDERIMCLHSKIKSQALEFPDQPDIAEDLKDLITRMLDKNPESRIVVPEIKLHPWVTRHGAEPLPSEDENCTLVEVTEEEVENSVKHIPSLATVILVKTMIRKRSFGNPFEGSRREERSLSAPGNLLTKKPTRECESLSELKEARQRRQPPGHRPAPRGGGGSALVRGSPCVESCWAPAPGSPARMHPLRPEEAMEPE
Serine/threonine-protein kinase 26 (Homo sapiens), sequence (Q9P289 2-416 limits assumed): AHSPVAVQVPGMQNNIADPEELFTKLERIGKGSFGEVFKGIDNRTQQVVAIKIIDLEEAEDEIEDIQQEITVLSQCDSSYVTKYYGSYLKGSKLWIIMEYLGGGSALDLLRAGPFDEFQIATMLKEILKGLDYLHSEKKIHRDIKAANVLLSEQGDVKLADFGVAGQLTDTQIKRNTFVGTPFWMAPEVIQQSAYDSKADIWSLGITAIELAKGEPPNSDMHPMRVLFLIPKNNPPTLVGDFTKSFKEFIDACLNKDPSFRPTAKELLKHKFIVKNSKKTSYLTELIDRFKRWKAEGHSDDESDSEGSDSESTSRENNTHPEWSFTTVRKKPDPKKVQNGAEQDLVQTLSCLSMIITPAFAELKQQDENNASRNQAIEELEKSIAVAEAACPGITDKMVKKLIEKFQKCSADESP
Serine/threonine-protein kinase PAK 5 (Homo sapiens), sequence (Q9P286 whole entry, looked up): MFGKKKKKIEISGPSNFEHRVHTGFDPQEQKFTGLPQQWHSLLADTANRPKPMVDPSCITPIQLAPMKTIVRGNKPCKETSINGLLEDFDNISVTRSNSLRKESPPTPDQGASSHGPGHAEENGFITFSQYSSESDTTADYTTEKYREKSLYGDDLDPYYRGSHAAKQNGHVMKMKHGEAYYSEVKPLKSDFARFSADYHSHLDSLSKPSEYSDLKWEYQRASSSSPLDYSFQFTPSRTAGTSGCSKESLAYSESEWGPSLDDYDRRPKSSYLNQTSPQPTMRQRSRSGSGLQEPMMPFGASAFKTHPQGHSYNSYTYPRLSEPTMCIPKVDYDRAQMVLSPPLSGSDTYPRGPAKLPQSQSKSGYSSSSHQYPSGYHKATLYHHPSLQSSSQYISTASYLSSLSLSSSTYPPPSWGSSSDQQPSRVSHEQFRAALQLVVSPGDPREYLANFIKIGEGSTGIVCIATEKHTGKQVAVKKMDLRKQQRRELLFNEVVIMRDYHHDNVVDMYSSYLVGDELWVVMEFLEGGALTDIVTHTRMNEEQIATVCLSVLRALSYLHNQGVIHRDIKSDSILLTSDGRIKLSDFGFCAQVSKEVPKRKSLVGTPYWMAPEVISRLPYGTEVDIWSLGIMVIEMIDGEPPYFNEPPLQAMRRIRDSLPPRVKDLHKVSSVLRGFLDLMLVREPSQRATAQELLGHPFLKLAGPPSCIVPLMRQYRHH
Insulin receptor-related protein (Homo sapiens), sequence (P14616 27-742 limits assumed): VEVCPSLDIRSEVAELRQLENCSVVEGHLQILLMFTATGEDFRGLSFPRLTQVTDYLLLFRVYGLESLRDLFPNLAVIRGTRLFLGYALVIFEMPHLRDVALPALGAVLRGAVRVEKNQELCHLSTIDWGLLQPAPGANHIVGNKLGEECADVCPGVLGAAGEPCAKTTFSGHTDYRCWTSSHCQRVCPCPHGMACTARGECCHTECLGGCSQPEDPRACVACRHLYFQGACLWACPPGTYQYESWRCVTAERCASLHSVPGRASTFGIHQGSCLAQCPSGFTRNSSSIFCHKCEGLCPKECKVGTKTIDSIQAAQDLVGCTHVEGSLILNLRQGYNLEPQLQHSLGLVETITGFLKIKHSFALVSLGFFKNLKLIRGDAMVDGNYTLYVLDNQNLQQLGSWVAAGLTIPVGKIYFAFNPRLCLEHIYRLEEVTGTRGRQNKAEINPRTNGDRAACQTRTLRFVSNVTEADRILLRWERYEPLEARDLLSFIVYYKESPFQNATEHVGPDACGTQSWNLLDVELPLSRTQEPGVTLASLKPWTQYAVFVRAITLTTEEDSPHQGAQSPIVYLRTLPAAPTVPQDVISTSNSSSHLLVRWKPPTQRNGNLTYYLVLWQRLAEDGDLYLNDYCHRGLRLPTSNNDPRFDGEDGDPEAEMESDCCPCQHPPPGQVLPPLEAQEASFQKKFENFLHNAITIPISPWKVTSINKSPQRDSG
Insulin receptor-related protein (Homo sapiens), sequence (P14616 747-1297 limits assumed): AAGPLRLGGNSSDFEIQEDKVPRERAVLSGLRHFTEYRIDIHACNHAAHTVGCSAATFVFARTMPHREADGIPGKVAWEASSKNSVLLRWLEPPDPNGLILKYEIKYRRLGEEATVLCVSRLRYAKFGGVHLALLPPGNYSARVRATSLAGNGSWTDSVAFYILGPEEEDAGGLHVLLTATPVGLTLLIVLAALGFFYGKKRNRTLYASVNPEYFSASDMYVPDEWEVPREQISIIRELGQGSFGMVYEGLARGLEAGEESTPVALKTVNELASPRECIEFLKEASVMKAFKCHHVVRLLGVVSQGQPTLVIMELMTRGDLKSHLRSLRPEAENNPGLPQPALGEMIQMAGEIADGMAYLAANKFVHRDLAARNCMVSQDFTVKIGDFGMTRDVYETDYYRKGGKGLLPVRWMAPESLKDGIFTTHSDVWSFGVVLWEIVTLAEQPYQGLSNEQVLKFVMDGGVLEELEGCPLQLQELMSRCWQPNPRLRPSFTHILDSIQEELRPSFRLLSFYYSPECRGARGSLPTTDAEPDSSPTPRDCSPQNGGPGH
Casein kinase I isoform epsilon, sequence (P49674 whole entry, canonical isoform): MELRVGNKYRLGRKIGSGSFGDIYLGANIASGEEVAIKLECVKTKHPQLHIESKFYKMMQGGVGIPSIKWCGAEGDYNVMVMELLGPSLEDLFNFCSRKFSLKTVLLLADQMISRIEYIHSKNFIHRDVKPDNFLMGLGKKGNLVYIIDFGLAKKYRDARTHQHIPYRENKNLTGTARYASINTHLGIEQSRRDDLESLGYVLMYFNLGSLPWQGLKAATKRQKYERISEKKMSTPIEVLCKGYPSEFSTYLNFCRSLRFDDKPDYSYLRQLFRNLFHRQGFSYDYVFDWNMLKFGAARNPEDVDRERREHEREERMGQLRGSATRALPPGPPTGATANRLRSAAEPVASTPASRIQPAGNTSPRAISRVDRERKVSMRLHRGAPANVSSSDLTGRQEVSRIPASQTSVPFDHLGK
Mitogen-activated protein kinase 15 (Homo sapiens), sequence (Q8TD08 whole entry): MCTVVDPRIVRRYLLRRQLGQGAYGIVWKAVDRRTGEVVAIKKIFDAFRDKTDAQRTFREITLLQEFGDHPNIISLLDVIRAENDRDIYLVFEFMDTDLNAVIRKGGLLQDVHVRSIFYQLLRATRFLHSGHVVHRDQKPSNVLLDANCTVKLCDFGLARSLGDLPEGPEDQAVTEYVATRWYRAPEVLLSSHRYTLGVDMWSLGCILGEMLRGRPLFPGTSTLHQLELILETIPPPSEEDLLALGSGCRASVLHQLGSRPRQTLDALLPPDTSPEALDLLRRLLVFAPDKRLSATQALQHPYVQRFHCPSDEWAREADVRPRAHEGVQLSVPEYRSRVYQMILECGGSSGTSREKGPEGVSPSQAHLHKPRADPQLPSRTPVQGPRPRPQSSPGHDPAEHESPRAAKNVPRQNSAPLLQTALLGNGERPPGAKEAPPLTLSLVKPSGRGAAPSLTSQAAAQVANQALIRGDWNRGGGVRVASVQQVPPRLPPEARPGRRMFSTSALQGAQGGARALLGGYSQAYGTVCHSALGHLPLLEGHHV
Tyrosine-protein kinase CSK (Homo sapiens), sequence (P41240 2-450 limits assumed): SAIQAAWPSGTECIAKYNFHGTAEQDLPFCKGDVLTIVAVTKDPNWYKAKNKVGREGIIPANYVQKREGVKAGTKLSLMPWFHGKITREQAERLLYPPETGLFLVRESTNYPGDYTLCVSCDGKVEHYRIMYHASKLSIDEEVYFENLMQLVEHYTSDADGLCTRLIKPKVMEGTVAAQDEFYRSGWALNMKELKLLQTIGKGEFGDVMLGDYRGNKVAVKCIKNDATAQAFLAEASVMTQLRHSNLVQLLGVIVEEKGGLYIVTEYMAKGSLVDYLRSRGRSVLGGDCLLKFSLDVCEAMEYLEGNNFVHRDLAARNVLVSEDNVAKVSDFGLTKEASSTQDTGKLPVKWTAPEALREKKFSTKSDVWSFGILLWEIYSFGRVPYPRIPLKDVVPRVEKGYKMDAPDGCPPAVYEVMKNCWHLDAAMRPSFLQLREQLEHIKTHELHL
MAP kinase-activated protein kinase 2 (Homo sapiens), sequence (P49137 whole entry, looked up): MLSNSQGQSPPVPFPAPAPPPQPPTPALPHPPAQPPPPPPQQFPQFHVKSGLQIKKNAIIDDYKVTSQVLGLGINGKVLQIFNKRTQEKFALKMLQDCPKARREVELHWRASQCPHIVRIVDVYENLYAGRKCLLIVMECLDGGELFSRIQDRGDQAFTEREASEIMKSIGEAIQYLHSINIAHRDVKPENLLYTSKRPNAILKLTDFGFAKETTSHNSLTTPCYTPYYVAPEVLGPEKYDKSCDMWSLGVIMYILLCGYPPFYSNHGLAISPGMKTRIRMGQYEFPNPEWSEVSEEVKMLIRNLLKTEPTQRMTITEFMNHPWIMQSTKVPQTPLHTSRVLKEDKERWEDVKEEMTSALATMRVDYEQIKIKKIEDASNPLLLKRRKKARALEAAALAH

Row | IC50 [1] [nM] | IC50 [2] [nM] | Activity [4] [%] | Activity [5] [%] | Activity [6] [%] | Activity [7] [%] | Activity [8] [%] | Activity [9] [%] | Activity [10] [%] | Activity [11] [%] | Activity [12] [%] | Activity [13] [%] | Activity [14] [%] | Activity [15] [%] | Activity [16] [%] | Activity [17] [%] | Activity [18] [%] | Activity [19] [%] | Activity [20] [%] | Compound | Activity [3] [%] | also measured
1 | 41 | 447 | 92 | 96 | 92 | 115 | 99 | 18 | 105 | 84 | 79 | 83 | – | – | – | – | – | – | – | COc1ccc(/C=C/C(=O)Nc2cc(-c3[nH]c([S+](C)[O-])nc3-c3ccc(F)cc3)ccn2)c(OC)c1 (configuration not stated) | 88 | –
2 | – | – | – | – | – | – | – | – | – | – | – | – | 90 | 100 | 97 | 99 | 93 | 73 | 102 | CC(C)c1noc(-c2ccc(F)cc2)c1-c1ccncc1 | – | Activity [21]: 80%
3 | – | – | – | – | – | – | – | – | – | – | – | – | 28 | 105 | 99 | 96 | 104 | 88 | 88 | CC(C)c1onc(-c2ccc(F)cc2)c1-c1ccncc1 | – | Activity [21]: 90%
4 | 19 | 73 | 84 | 95 | 88 | 112 | 92 | 10 | 94 | 76 | 81 | 61 | – | – | – | – | – | – | – | COc1ccc(/C=C/C(=O)Nc2cc(-c3[nH]c(SC)nc3-c3ccc(F)cc3)ccn2)c(OC)c1 | 83 | –
